Source: ChEMBL document CHEMBL1123757, “Selective thromboxane synthetase inhibitors and antihypertensive agents. New derivatives of 4-hydrazino-5H-pyridazino[4,5-b]indole, 4-hydrazinopyridazino[4,5-a]indole, and related compounds” (J Med Chem, 1987)
The source made the active and inactive calls. The calls are words filed in the database; no cut-off is given here.

What was measured:
Homo sapiens [1] = species: Homo sapiens; settings: 10e-5 M
Rattus norvegicus [2] = assay: Antihypertensive activity in spontaneously hypertensive rats (SHR) measured by percentage fall in arterial pressure (AP) at 1 mg/kg administered intraperitoneally at 24 h;No significance; assay type: functional, organism-based; set-up: dose 1 mg/kg; settings: Artery
Procedure, shortened: (§1)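 Unanesthetized Okamoto-strain SHR, male and female, 8 weeks old, 300–350 g, systolic pressure ≥190 mmHg, heart rate 400–650 beats/min; five animals per dose. Given ip at 2.5 mL/kg, dissolved or suspended in normal saline or saline with 0.2% (carboxymethyl)cellulose and 1.0% Tween 80. Tail AP and CR recorded by mechanical transduction at set times; reported as percentage fall from control.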

Rattus norvegicus [3] = species: Rattus norvegicus; settings: Heart, 1 mg/kg
Rattus norvegicus [4] = assay: Antihypertensive activity in spontaneously hypertensive rats (SHR) measured by percentage fall in cardiac rhythm (CR) at 1 mg/kg administered intraperitoneally at 3 h; assay type: functional, Heart; settings: route intraperitoneal
Procedure, shortened: as §1

Rattus norvegicus [5] = assay: Antihypertensive activity in spontaneously hypertensive rats (SHR) measured by percentage fall in cardiac rhythm (CR) at 1 mg/kg administered intraperitoneally at 5 h; assay type: functional, Heart; settings: route intraperitoneal
Procedure, shortened: as §1

Homo sapiens [6] = species: Homo sapiens; settings: 10e-5 M; remark: listed apart in the source
Homo sapiens [7] = species: Homo sapiens; assay: In vitro inhibition of platelet aggregation induced by AA (PRP incubated for 60 minutes at 37 degree C) at 10e-5 M;No significance; assay type: functional
Procedure, shortened: (§2)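 Human venous blood anticoagulated with 3.8% sodium citrate (1:9). PRP from centrifugation at 800 rpm for 10 min at room temperature. Count adjusted with PPP to […]. Compound in saline with 10% ethylene glycol is added to PRP and incubated at 37 °C before the agonist. Agonists: ADP 2×10^-5 M, AA 0.6 mM, PGH2 2.8 μM, adrenaline 0.6 μM. Born absorbance aggregometry; n = 5.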

Rattus norvegicus [8] = species: Rattus norvegicus; settings: Heart, 1 mg/kg; remark: listed apart in the source
Rattus norvegicus [9] = species: Rattus norvegicus; settings: Artery, 1 mg/kg
Rattus norvegicus [10] = species: Rattus norvegicus; settings: Heart, 1 mg/kg; remark: listed apart in the source
Cavia porcellus [11] = species: Cavia porcellus; settings: 30 mg/kg
Cavia porcellus [12] = species: Cavia porcellus; settings: 50 mg/kg
Cavia porcellus [13] = assay: Ex vivo inhibition of platelet aggregation induced by AA at 100 mg/kg; assay type: functional
Procedure, shortened: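 Fasted male or female guinea pigs (250–300 g, five per group) dosed orally in normal saline or saline with 0.2% (carboxymethyl)cellulose/1.0% Tween 80; controls given vehicle. Under ether, cardiac blood collected into 3.8% citrate. PRP adjusted to […] and aggregation induced by ADP (second wave) or AA, read by absorbance aggregometry. PGE2 and TXB2 measured by RIA.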

Homo sapiens [14] = species: Homo sapiens; assay: In vitro inhibition of platelet aggregation induced by ADP-II (PRP incubated for 5 minutes at 37 degree C) at 10e-5 M;No significance; assay type: functional
Procedure, shortened: as §2

Rattus norvegicus [15] = assay: Percent fall in systolic blood pressure, directly measured on carotid (iv on the jugular vein) of spontaneously hypertensive rats at 1 mg/kg after 30 minutes; assay type: functional, Artery
Procedure, shortened: (§3)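 Anesthetized (sodium pentobarbital, 70 mg/kg) male and female Okamoto SHR, 8 weeks old, 300–350 g. Given iv into the jugular vein in normal saline. Arterial pressure and cardiac rhythm are recorded directly from the carotid by polygraph at set times after dosing. Each is expressed as percent change from the pre-dose control value.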

Cavia porcellus [16] = species: Cavia porcellus; settings: 50 mg/kg; remark: listed apart in the source
Rattus norvegicus [17] = species: Rattus norvegicus; settings: Heart, 1 mg/kg; remark: listed apart in the source
Rattus norvegicus [18] = assay: Antihypertensive activity in spontaneously hypertensive rats (SHR) measured by percentage fall in cardiac rhythm (CR) at 1 mg/kg administered intraperitoneally at 1 h; assay type: functional, Heart; settings: route intraperitoneal
Procedure, shortened: as §1

Cavia porcellus [19] = species: Cavia porcellus; settings: 100 mg/kg
Rattus norvegicus [20] = assay: Percent fall in systolic blood pressure, directly measured on carotid (iv on the jugular vein) of spontaneously hypertensive rats at 1 mg/kg after 5 minutes; assay type: functional, Artery
Procedure, shortened: as §3

Rattus norvegicus [21] = assay: Percent fall in systolic blood pressure, directly measured on carotid (iv on the jugular vein) of spontaneously hypertensive rats at 1 mg/kg after 75 minutes; assay type: functional, Artery
Procedure, shortened: as §3

Rattus norvegicus [22] = assay: Percent fall in systolic blood pressure, directly measured on carotid (iv on the jugular vein) of spontaneously hypertensive rats at 1 mg/kg after 120 minutes; assay type: functional, Artery
Procedure, shortened: as §3

Rattus norvegicus [23] = assay: Antihypertensive activity in spontaneously hypertensive rats (SHR) measured by percentage fall in arterial pressure (AP) at 1 mg/kg administered intraperitoneally at 3 h; assay type: functional, Artery; settings: route intraperitoneal
Procedure, shortened: as §1

Rattus norvegicus [24] = assay: Percent fall in systolic blood pressure, directly measured on carotid (iv on the jugular vein) of spontaneously hypertensive rats at 1 mg/kg after 60 minutes; assay type: functional, Artery
Procedure, shortened: as §3

Cavia porcellus [25] = species: Cavia porcellus; settings: 30 mg/kg; remark: listed apart in the source
Rattus norvegicus [26] = assay: Antihypertensive activity in spontaneously hypertensive rats (SHR) measured by percentage fall in arterial pressure (AP) at 1 mg/kg administered intraperitoneally at 1 h; assay type: functional, Artery; settings: route intraperitoneal
Procedure, shortened: as §1

Rattus norvegicus [27] = assay: Percent fall in systolic blood pressure, directly measured on carotid (iv on the jugular vein) of spontaneously hypertensive rats at 1 mg/kg after 15 minutes; assay type: functional, Artery
Procedure, shortened: as §3

Rattus norvegicus [28] = species: Rattus norvegicus; settings: Artery, 1 mg/kg; remark: listed apart in the source
Rattus norvegicus [29] = assay: Percent increase in cardiac rhythm, directly measured on carotid (iv on the jugular vein) of spontaneously hypertensive rats at 1 mg/kg after 30 minutes; settings: Heart, 0.5 h, read-out: Inhibition

Compound: Cl.NNc1nncc2ccccc12 [HYDRALAZINE HYDROCHLORIDE]
- inhibition (Homo sapiens [1]): inactive
- Decrease in AP (Rattus norvegicus [2]): inactive
- Decrease in blood pressure (Rattus norvegicus [3]): inactive
- Decrease in CR (Rattus norvegicus [4]): -5%
- Decrease in CR (Rattus norvegicus [5]): -2%
- Increase (Homo sapiens [6]): inactive
- inhibition (Homo sapiens [7]): inactive
- inhibition (Rattus norvegicus [8]): inactive
- Decrease in blood pressure (Rattus norvegicus [9]): inactive
- inhibition (Rattus norvegicus [10]): inactive
- inhibition (Cavia porcellus [11]): inactive
- inhibition (Cavia porcellus [12]): inactive
- inhibition in vivo at 100 mg/kg (Cavia porcellus [13]): 75%
- inhibition (Homo sapiens [14]): inactive
- Decrease in blood pressure (Rattus norvegicus [15]): 48%
- inhibition (Cavia porcellus [16]): inactive
- Decrease in CR (Rattus norvegicus [17]): inactive
- Decrease in CR (Rattus norvegicus [18]): -7%
- Inhibition % (Cavia porcellus [19]): inactive
- Decrease in blood pressure (Rattus norvegicus [20]): 40%
- Decrease in blood pressure (Rattus norvegicus [21]): 60%
- Decrease in blood pressure (Rattus norvegicus [22]): 20%
- Decrease in AP (Rattus norvegicus [23]): 20%
- Decrease in blood pressure (Rattus norvegicus [24]): 52%
- inhibition (Cavia porcellus [25]): inactive
- Decrease in AP (Rattus norvegicus [26]): 20%
- Decrease in blood pressure (Rattus norvegicus [27]): 48%
- inhibition (Rattus norvegicus [28]): inactive
- inhibition in vivo at 1 mg/kg (Rattus norvegicus [29]): 20%
